# Bioassay records as filed in PubChem BioAssay.
# ANO1 activ: mouse TMEM16A channel activation, primary screen; Q8BHY3; HEK293 TMEM16A/YFP-H148Q/I152L, iodide quench fluorescence; stronger effect = lower value; B-score at 10 µM; hit rate 0.3% among 340,000; AID 623877;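 active = fluorescence-ratio B-score plate-corrected deviation score at least 3 library SD below zero, with starting fluorescence score within 5 deviations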;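 also: channel opened by trigger with iodide after compound preincubation; score built on the fluorescence ratio of max minus min over baseline; more negative score means more quench and so TMEM16A activation or potentiation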
# MC4R antagonist: antagonists of human melanocortin 4 receptor (MC4R); P32245; MC4R-expressing cells, MTII-stimulated cAMP, LANCE TR-FRET; inhibition, % at 6.5 µM; hit rate 0.48% among 360,000; AID 540295;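 active = inhibition above its plate's cutoff, the mean of tested wells on that plate plus 3 SD, cut at about 29% in these data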;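 also: 0% = Melanotan II alone and 100% = Melanotan II plus saturating MCL0020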
#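 System: U2OS-MC4R stable cell line; Technique: Eu-cAMP/anti-cAMP TR-FRET, emission 671 nm; Repeats: single well per compound; Also added: Melanotan II; Dosing: one concentration, 6.5 µM nominal; Schedule: 30-min compound, 1-h challenge, 1-h detection, room temperature.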
# beta cell repl: MIN6 beta-cell proliferation induction. hit rate 0.29% among 330,000. MIN6 cells proliferation, ATPlite luminescence, 48 h; cells starved in 0.2% serum; 100% = growth in 10% serum. AID 2380. proliferation, % at 10 µM;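 active = compounds whose signal lies at least 3.5 SD above the mean of all wells on their plate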;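 also: 0% = DMSO-treated cells in low-serum medium and 100% = 10% serum control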
# HTR2A ag: agonists of mouse serotonin 5-HT2A receptor (HTR2A) | hit rate 0.66% among 360,000 | AID 624169 | activation, % at 7.6 µM | P35363 | CHO-K1 mHTR2A beta-arrestin complementation, luminescence; percent of 30 µM serotonin response;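 active = activation above a run cutoff, the mean activation of all tested compounds plus 3 SD, cut at about 14% in these data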;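 also: 0% = plate median of compound wells and 100% = 30 µM serotonin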
# TMEM16A inh: inhibitors of mouse TMEM16A calcium-activated chloride channel | Q8BHY3 | HEK293 TMEM16A/YFP iodide influx fluorescence, ionomycin | normalized B-score (activity score, 25-100; higher = stronger inhibition) at 10 µM | hit rate 1.2% among 310,000 | AID 588511;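 active = ratio plate-corrected score three or more library SD toward inhibition, starting fluorescence score within five deviations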;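 also: score derived from kinetic fluorescence span divided by baseline fluorescence per well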
# MC4R barr agon: activates human MC4R beta-arrestin recruitment | hit rate 0.98% among 360,000 | U2OS MC4R beta-arrestin complementation, luminescence; percent of melanotan II response, DMSO zero | activation, % at 8.9 µM;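 active = activation above a per-plate cutoff, the mean activation of sample wells on that plate plus 3 SD, cut at about 8% in these data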
# TMEM16A reconf: reconfirmed blocker of mouse TMEM16A calcium-activated chloride channel; HEK293 TMEM16A/YFP-H148Q, iodide quench fluorescence; ionomycin added to raise cell calcium; hit rate 39% among 2,300; inhibition, % at 10 µM; shares compounds with TMEM16A inh;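 active = mean duplicate percent inhibition, scaled so buffer wells are 0 and the reference blocker 100, over three buffer SD above buffer mean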
# HEK293 Ca mobil: counter-screen for TMEM16A inhibitors: effect on calcium mobilization; shares compounds with TMEM16A inh; TMEM16A/YFP HEK293, Fluo4 calcium mobilization; calcium response (% of ionomycin), % at 10 µM; hit rate 2% among 2,300; AID 652231;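 active = duplicate-averaged calcium signal over 20% of the ionomycin maximum, relative to buffer baseline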;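 also: each well's signal is peak minus trough fluorescence divided by its pre-addition baseline; 0% = buffer wells and 100% = ionomycin wells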
# Parental YFP cnt: parental YFP-HEK293 iodide quench counter-screen activity; 2,300 tested, under 10 active; YFP ratio F(max-min)/F0 at 10 µM; AID 652233; ionomycin; shares compounds with TMEM16A inh;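 active = yellow fluorescent protein signal ratio exceeding the buffer control mean by over 5 SD of those controls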;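 also: ratio is mean of duplicate wells from kinetic YFP trace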
# ClC-1 inh: rat ClC-1 inhibition, TMEM16A specificity screen; ratio percent, % at 10 µM; CHO ClC-1-YFP, iodide influx fluorescence quench; iodide control reads 0, buffer control 100; shares compounds with TMEM16A inh; 2,300 tested, under 10 active;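 active = duplicate-mean ratio percent above the mean of iodide-only control wells, which defines zero, plus 5 of their SD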;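 also: higher percent means stronger block of ClC-1 iodide influx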
# Target sequence (P35524 whole entry, looked up): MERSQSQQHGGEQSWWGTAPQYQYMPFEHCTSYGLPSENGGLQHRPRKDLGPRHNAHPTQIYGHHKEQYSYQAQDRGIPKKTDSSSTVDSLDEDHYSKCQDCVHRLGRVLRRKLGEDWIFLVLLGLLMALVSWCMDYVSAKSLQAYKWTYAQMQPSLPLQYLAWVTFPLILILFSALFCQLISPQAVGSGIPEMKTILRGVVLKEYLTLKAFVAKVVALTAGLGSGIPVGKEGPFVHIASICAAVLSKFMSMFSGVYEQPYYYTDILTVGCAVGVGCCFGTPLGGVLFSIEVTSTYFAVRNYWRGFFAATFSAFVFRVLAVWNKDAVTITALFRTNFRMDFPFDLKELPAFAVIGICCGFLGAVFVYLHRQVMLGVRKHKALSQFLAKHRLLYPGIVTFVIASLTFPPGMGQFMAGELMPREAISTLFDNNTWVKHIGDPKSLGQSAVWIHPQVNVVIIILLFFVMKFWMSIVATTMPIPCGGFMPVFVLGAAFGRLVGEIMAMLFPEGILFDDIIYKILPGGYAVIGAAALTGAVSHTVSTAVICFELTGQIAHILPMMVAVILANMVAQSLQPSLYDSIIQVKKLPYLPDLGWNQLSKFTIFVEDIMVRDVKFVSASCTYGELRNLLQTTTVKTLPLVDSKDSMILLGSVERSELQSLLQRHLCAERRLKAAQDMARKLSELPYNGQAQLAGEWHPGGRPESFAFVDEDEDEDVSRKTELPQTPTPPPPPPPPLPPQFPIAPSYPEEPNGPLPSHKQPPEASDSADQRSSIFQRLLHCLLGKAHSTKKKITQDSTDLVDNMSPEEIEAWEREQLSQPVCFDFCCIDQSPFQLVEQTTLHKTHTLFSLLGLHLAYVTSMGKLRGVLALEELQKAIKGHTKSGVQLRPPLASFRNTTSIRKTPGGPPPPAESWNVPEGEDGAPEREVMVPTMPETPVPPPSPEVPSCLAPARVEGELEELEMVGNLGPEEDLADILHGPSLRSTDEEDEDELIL
# An asterisk follows results filed as active; i = inactive; / = no result shown. Hits are enriched below; roughly 3.4% of the tested compounds scored in any of these assays.
SMILES,ANO1 activ,MC4R antagonist,beta cell repl,HTR2A ag,TMEM16A inh,MC4R barr agon,TMEM16A reconf,HEK293 Ca mobil,Parental YFP cnt,ClC-1 inh
Cc1onc(-c2ccccc2Cl)c1C(=O)NNC(=O)c1ccc(F)cc1,i,1,0,2,i,1,/,/,/,/
CCOC(=O)C1=C(CSc2nc(-c3ccccc3)ccc2C#N)OC(N)=C(C#N)C1c1ccccc1 (centres undefined),i,14,-4,4,i,-1,i,i,-1.3,0
COC(=O)c1c(NC(=O)c2ccc(OC(C)C)cc2)sc2c1CC(C)(C)NC2(C)C,i,5,-6,-2,100*,2,i,i,-0.9,-7
O=C(NC1CCCC1)c1cc(COc2ccc3ncccc3c2)on1,i,3,-6,0,25*,0,i,i,-1.1,-22
COCCNC(=O)c1ccc2c(=O)n(Cc3ccco3)c(SCC(=O)Nc3ccc(OC)cc3OC)nc2c1,i,5,3,-5,i,-2,/,/,/,/
CC[C@]12c3[nH]c4cc(CCC(=O)N(C)C)ccc4c3CCN1C(=O)[C@@H](CC(=O)NCc1ccco1)C[C@@H]2C(=O)N1CCN(C(=O)C2CC2)CC1,/,11,/,1,/,0,/,/,/,/
CCn1c(SCc2nc(-c3ccc(Cl)cc3)no2)nnc1-c1ccco1,i,6,-2,-1,100*,-2,i,28%*,-0.93,-11
CN(C(=O)COC(=O)C1COc2ccccc2O1)C1(C#N)CCCCC1 (centres undefined),i,7,1,7,/,-1,/,/,/,/
C/C(=N\NC(=O)c1cccc(Cl)c1)C1C(=O)c2ccccc2C1=O,i,2,-6,1,100*,-2,i,i,-1.1,-14
O=C(NNC1=C(C(=O)C(F)(F)F)CCC1)c1ccc(Cl)cc1,i,-4,-4,1,25*,-1,24%*,i,-0.88,-12
Cc1cccc(S(=O)(=O)N2CCN(Cc3ccc4c(c3)OCO4)CC2)c1,i,7,1,-9,i,-1,/,/,/,/
Cc1ccc(C)c(CSc2nnc([C@@H](N)C(C)C)o2)c1,i,-3,-3,-1,100*,1,i,i,-1.1,-2
CCCN1CN=C(NS(=O)(=O)c2ccc(C)cc2)NC1,i,3,0,-1,i,-1,/,/,/,/
CCOC(=O)c1ccccc1NC(=O)c1nc2nccc(C)n2n1,i,12,-1,3,25*,0,i,i,-0.9,2
CCOC(=O)c1sc(NC(=O)CSc2n[nH]c(-c3ccc(Cl)cc3Cl)n2)c(C#N)c1C,i,5,-6,0,25*,2,50%*,i,-0.93,-14
CSc1ccccc1OCc1cc(C(=O)N2CCC(c3ccncc3)CC2)no1,i,-4,-7,12,100*,-2,i,i,-1.2,-20
O=C(Nc1ccc(Oc2cccnc2)nc1)c1ccc(C(F)(F)F)cc1,i,-2,-2,-2,25*,0,i,i,-0.97,-8
C/C=C(/C)C(=O)OC1c2c(ccc3ccc(=O)oc23)OC(C)(C)C1OC(=O)/C(C)=C\C (centres undefined),i,10,-5,1,25*,5,28%*,26%*,-1,-16
Cc1ccc(-c2cc(C(=O)N(C)CC(=O)Nc3ccccc3Br)c3ccccc3n2)o1,i,1,1,0,i,-4,/,/,/,/
O=C(c1ccc(NS(=O)(=O)c2ccc3c(c2)OCCO3)cc1)N1CCCCC1,i,15,-1,0,i,0,/,/,/,/
COc1cc2oc3ccccc3c2cc1N(CC(=O)N(C)C)S(=O)(=O)c1ccc(C)cc1,i,5,-3,5,i,-2,/,/,/,/
COc1ccc(OC)c(/C=C/c2nc3ccccc3[nH]c2=O)c1,i,-5,0,3,i,4,i,i,-1,16
COc1ccc(Cl)cc1NC(=O)CN(C)C1CCCCC1,i,2,-1,-4,i,0,i,i,-1,-10
CC(C)(C)OC(=O)C[C@H]1C/C=C\C[C@H](CC(=O)NCCO)C(=O)NC[C@H](c2ccccc2)OC1=O,i,6,-2,1,/,-1,/,/,/,/
CC(C)Cc1ccc(C(C)C(=O)Nc2cccnc2)cc1 (centres undefined),i,23,-4,-6,25*,3,52%*,i,-1.1,-12
SMILES,ANO1 activ,MC4R antagonist,beta cell repl,HTR2A ag,TMEM16A inh,MC4R barr agon,TMEM16A reconf,HEK293 Ca mobil,Parental YFP cnt,ClC-1 inh
O=C(Nc1cccc(S(=O)(=O)N2CCCCC2)c1)c1ccccc1NS(=O)(=O)c1ccc(F)cc1,i,-2,-6,6,100*,0,40%*,i,-1,-12
NS(=O)(=O)c1cc(C(=O)NCC2CCCCC2)ccc1Cl,i,4,0,-3,i,0,/,/,/,/
CCOC(=O)N1CCN(C(=O)COC(=O)c2ccccc2NCCO)CC1,i,8,-4,2,i,-1,/,/,/,/
CC(=O)N1CCCc2cc(S(=O)(=O)N3CCCC(C(=O)N4CCN(c5ccccc5)CC4)C3)ccc21 (centres undefined),i,4,-2,1,i,-2,/,/,/,/
CCCn1nnnc1COc1ccc(C(N)=O)cc1,i,9,1,-3,i,-1,/,/,/,/
Cc1ccc2c(cnn2C(=O)CCCC(=O)NCc2ccc(F)cc2)c1,i,-10,-1,0,i,-1,/,/,/,/
C=CCNC(=O)C1CC(=O)N(c2ccc(Br)cc2)C1 (centres undefined),i,9,-1,-1,i,-1,/,/,/,/
COC(=O)c1cc(CSc2nc3ccccc3[nH]2)oc1C,i,5,-4,0,25*,-2,22%*,i,-0.74,-12
O=C(Nc1cccnc1)c1ccccc1-c1nc(-c2ccccc2F)no1,i,9,2,-1,25*,-1,i,i,-0.86,-12
CCN(CC)CCn1c(NC(=O)c2ccccc2O)nc2ccccc21,i,-4,-3,-5,i,0,/,/,/,/
Cc1onc(-c2ccccc2)c1C(=O)Nc1ccc(N2CCOCC2)cc1,i,0,-4,-10,i,-1,/,/,/,/
CC(C)(C)c1ccc(OCc2ccc(C(=O)NCc3cccnc3)o2)cc1,i,2,-6,-2,100*,0,i,i,-1.1,-16
